Source: PubChem
PolyA inh – yeast polyadenylation inhibition. S. cerevisiae SKY197-pL101 polyadenylation reporter, beta-gal luminescence; efflux-impaired pdr1/pdr3 knockout yeast; score 100 = 6 SD above DMSO. activity score, % at 12 µM. 300,000 compounds, 0.02% hits. AID 1875;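 active = lowest replicate activity score at least 50, where 100 means six control SD above control mean; inconclusive = lowest score under 50 but half or more replicates reach 50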;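 note: yeast exposed to compound for 9 h at 30 °C; higher score means more reporter readthrough which indicates perturbed polyadenylation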
NALP1 inh – NALP1 inhibition; S. cerevisiae NALP1/ASC/caspase-1 growth, X-gal OD620, 72 h; inhibition, % at 10 µM; 280,000 compounds, 0.61% hits; AID 2071; in the data active = inhibition mostly above about 24%, no sharp cut-off; inactive = mostly below about 32%
NALP3 yeast inh – NALP3 inhibition in yeast; Yeast reconstituted NLRP3/ASC/caspase-1, beta-gal luminescence, 24 h; inhibition, % at 10 µM; 330,000 compounds, 0.39% hits; AID 2825;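 active = inhibition of 50% or more; inactive = inhibition below 50%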
VIM-2 inh – inhibitors of Pseudomonas aeruginosa VIM-2 metallo-beta-lactamase; purified VIM-2, nitrocefin hydrolysis, epi-absorbance fluorescence; inhibition, % at 5.6 µM; 290,000 compounds, 0.89% hits; AID 1527;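 active = inhibition above the mean of all tested compounds plus 3 SD, cutoff set per screening run, cut at about 7.5% in these data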;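 note: red hydrolysis product quenches plate fluorescence so inhibitors raise well fluorescence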
IMP-1 inh – blocks Pseudomonas aeruginosa IMP-1 metallo-beta-lactamase; purified IMP-1, nitrocefin hydrolysis, epi-absorbance fluorescence; inhibition, % at 5.6 µM; 290,000 compounds, 0.45% hits;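 active = inhibition above the mean plus 3 SD of all compounds in the same screening run, cut at about 4.5% in these data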
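system = purified recombinant IMP-1 beta-lactamase | amount = 0.2 nM IMP-1, as dispensed | medium = HEPES buffer pH 7.1 with ZnSO4 and Brij 35 | times = 25 °C, 15 min preincubation, 25 min reaction | detection = plate fluorescence quenching by hydrolysis product, ex 480/em 530 nm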
Mot1-301 SUMO – blocks SUMOylation pathway, rescuing yeast Mot1-301 growth; S. cerevisiae Mot1-301 growth rescue, ATP luminescence, 38.5C; percent above DMSO median, 100 means doubled; growth rescue, % at 18.8 µM; 320,000 compounds, 1% hits; AID 2716;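 active = every valid replicate shows activation above 250% relative to neutral control wells; inactive = the rest, any valid replicate at or below 250%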
VIM-2 inh confirm – VIM-2 inhibition, confirmation assay | shares compounds with IMP-1 inh | inhibition, % at 5.6 µM | 200 compounds, 73% hits | purified VIM-2 enzyme, nitrocefin absorbance; in the data active = inhibition above about 8%
TEM-1 counter – blocks E. coli TEM-1 beta-lactamase, VIM-2 IMP-1 counter-screen; shares compounds with IMP-1 inh; nitrocefin absorbance inhibition; inhibition, % at 5.6 µM; 200 compounds, 50% hits; AID 2184; in the data active = inhibition above about 0.66%
Target sequence (P62593 whole entry, looked up): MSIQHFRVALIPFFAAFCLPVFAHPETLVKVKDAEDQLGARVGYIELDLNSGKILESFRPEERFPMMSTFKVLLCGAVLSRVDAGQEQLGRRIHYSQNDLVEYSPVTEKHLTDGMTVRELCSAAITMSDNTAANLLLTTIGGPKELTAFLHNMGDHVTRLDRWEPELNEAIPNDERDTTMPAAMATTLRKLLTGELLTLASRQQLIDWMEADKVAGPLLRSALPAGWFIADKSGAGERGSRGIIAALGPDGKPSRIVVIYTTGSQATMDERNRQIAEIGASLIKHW
IMP-1 confirm – confirmation of P. aeruginosa IMP-1 metallo-beta-lactamase inhibitors | shares compounds with IMP-1 inh | purified IMP-1 enzyme, absorbance substrate hydrolysis | inhibition, % at 5.6 µM | 200 compounds, 60% hits | AID 2189; in the data active = inhibition above about 4.9%
NALP3 confirm – NALP3 inhibition confirmation in yeast; shares compounds with NALP3 yeast inh; yeast expressing human NALP3, luminescence; inhibition, % at 10 µM; 1,300 compounds, 81% hits; in the data active = inhibition above about 48%
Casp1-ASC yeast – active in yeast caspase-1-ASC counter-screen for NALP3 inhibitors; AID 488784; inhibition, % at 10 µM; 1,000 compounds, 66% hits; shares compounds with NALP3 yeast inh; yeast expressing Caspase-1-ASC, luminescence counter screen
NALP3 yeast rt – retest-confirmed inhibitor of NALP3 in yeast. 1,000 compounds, 53% hits. shares compounds with NALP3 yeast inh. AID 488794. yeast expressing human NALP3, luminescence read-out. inhibition, % at 10 µM
Numbers stand for hits. Hits are enriched below; roughly 2.9% of the tested compounds scored in any of these assays. Cut-off read from the data, not from the text of the source, unless noted: active = inhibition above about 50%; inactive = the rest.

How did CCCN1C(=O)c2cccc3c(N4CCCCC4)ccc(c23)C1=O do in these assays?
PolyA inh: inactive; NALP1 inh: inactive; VIM-2 inh: 32.2; IMP-1 inh: 23.6; Mot1-301 SUMO: inactive; VIM-2 inh confirm: 11.8; TEM-1 counter: 6.5; IMP-1 confirm: 5.5

How did CCOc1ccccc1NC(=O)COC(=O)/C=C/c1cccs1 do in these assays?
NALP3 yeast inh: inactive; Mot1-301 SUMO: inactive

What do the screens show for `COc1ccc([C@H]2CC(=O)C=C(c3cccc4c3Oc3ccccc3S4)C2)cc1`?
NALP3 yeast inh: inactive; Mot1-301 SUMO: inactive

How did O=C1/C(=C\c2cc(Cl)c(O)c(Cl)c2)SC(=S)N1Cc1ccccc1 do in these assays?
PolyA inh: inactive; NALP1 inh: inactive; VIM-2 inh: 17.5; IMP-1 inh: 18.4; Mot1-301 SUMO: inactive; VIM-2 inh confirm: 17.7; TEM-1 counter: 54.5; IMP-1 confirm: 14.5

What do the screens show for `CN1/C(=C\C=C2/C(=O)Oc3ccccc3C2=O)C(C)(C)c2ccccc21`?
PolyA inh: inconclusive; NALP1 inh: inactive; VIM-2 inh: 9.6; IMP-1 inh: 12.6; Mot1-301 SUMO: inactive; VIM-2 inh confirm: 30.6; TEM-1 counter: 45.1; IMP-1 confirm: 24.3

Results for O=C(CC(SCc1ccco1)c1ccc(O)cc1)c1cccs1 (stereo unspecified) ?
PolyA inh: inactive; NALP1 inh: inactive; NALP3 yeast inh: inactive; VIM-2 inh: inactive; IMP-1 inh: 16.1; Mot1-301 SUMO: 600.5; VIM-2 inh confirm: 9.2; TEM-1 counter: inactive; IMP-1 confirm: inactive

Results for COc1ccc(/C(C)=N/NC(=O)c2nnn(-c3nonc3N)c2-c2ccccc2)cc1 ?
PolyA inh: inactive; NALP1 inh: inactive; NALP3 yeast inh: inactive; VIM-2 inh: 11.6; IMP-1 inh: 18.6; Mot1-301 SUMO: inactive; VIM-2 inh confirm: 14.9; TEM-1 counter: inactive; IMP-1 confirm: 17.8

Results for COc1ccc(NC(=O)Nc2cccc3c2O[C@H](CN(C)C(=O)Nc2ccc4c(c2)OCO4)[C@@H](C)CN([C@H](C)CO)C3=O)cc1 ?
NALP3 yeast inh: inactive; Mot1-301 SUMO: inactive

What do the screens show for `CCCc1cc(N2CCCC(C(=O)Nc3cc(Cl)ccc3OC)C2)n2ncnc2n1` (stereo unspecified)?
NALP3 yeast inh: inactive; VIM-2 inh: inactive; IMP-1 inh: inactive; Mot1-301 SUMO: inactive

Results for CCCCNc1ccc2c3c(cccc13)C(=O)N(CCCC)C2=O ?
PolyA inh: inactive; NALP1 inh: inactive; VIM-2 inh: 14.6; IMP-1 inh: 12.2; VIM-2 inh confirm: 22.3; TEM-1 counter: 62.7; IMP-1 confirm: 18.3

Results for Cc1ccc(C)c(Oc2nnnn2-c2ccccc2)c1 ?
PolyA inh: inactive; NALP1 inh: inactive; NALP3 yeast inh: inactive; VIM-2 inh: inactive; IMP-1 inh: inactive; Mot1-301 SUMO: inactive; NALP3 confirm: inactive

How did O=C(CSc1nnc(-c2ccc(O)cc2)n1Cc1ccco1)c1cccs1 do in these assays?
PolyA inh: inactive; NALP1 inh: inactive; NALP3 yeast inh: inactive; VIM-2 inh: inactive; IMP-1 inh: inactive; Mot1-301 SUMO: inactive

What do the screens show for `Cc1cccc(NC(=O)C2CC(O)CN2C(=O)OCc2ccccc2)c1` (stereo unspecified)?
PolyA inh: inactive; NALP1 inh: inactive; NALP3 yeast inh: inactive; VIM-2 inh: inactive; IMP-1 inh: inactive; Mot1-301 SUMO: inactive

Results for CCOC(=O)c1cnc2c(OC)cccc2c1N1CCN(c2ccccn2)CC1 ?
PolyA inh: inactive; NALP1 inh: inactive; NALP3 yeast inh: inactive; VIM-2 inh: inactive; IMP-1 inh: inactive; Mot1-301 SUMO: inactive

Results for FC(F)(F)c1cccc(Cc2noc(CN3CCC(c4ccncc4)CC3)n2)c1 ?
PolyA inh: inactive; NALP1 inh: inactive; NALP3 yeast inh: inactive; VIM-2 inh: inactive; IMP-1 inh: inactive; Mot1-301 SUMO: inactive

How did O=C1CCN2C=Nc3cccc4ccc1c2c34 do in these assays?
PolyA inh: inactive; NALP1 inh: inactive; NALP3 yeast inh: inactive; VIM-2 inh: 12.1; IMP-1 inh: 12.1; Mot1-301 SUMO: inactive; VIM-2 inh confirm: 31.6; TEM-1 counter: 28.5; IMP-1 confirm: 24.4

Results for COc1ccc(-c2occ(C(=O)O)c2C(=O)O)cc1 ?
PolyA inh: inactive; NALP1 inh: inactive; NALP3 yeast inh: inactive; VIM-2 inh: 10.2; IMP-1 inh: 25.8; Mot1-301 SUMO: inactive; VIM-2 inh confirm: 18.2; TEM-1 counter: inactive; IMP-1 confirm: 22.4

What do the screens show for `Cc1ccc(NC(=O)c2cc(-c3cccs3)on2)cc1`?
PolyA inh: inactive; NALP1 inh: inactive; NALP3 yeast inh: inactive; VIM-2 inh: inactive; IMP-1 inh: inactive; Mot1-301 SUMO: inactive

Results for O=C1/C(=C/c2cccnc2)SC(=S)N1c1ccc(O)cc1 ?
PolyA inh: inactive; NALP1 inh: inactive; NALP3 yeast inh: 87.3; VIM-2 inh: 9.2; IMP-1 inh: 6.0; Mot1-301 SUMO: inactive; VIM-2 inh confirm: 11.2; TEM-1 counter: inactive; IMP-1 confirm: inactive; NALP3 confirm: 89.2; Casp1-ASC yeast: 90.0; NALP3 yeast rt: 74.0

How did COc1ccccc1CNC(=O)Cn1c(=O)oc2cc(S(=O)(=O)N3CCCC3)ccc21 do in these assays?
PolyA inh: inactive; NALP1 inh: inactive; NALP3 yeast inh: inactive; VIM-2 inh: inactive; IMP-1 inh: inactive; Mot1-301 SUMO: inactive

Results for CCOC(=O)NC(=O)/C(C#N)=C\Nc1sccc1C(=O)OC ?
PolyA inh: inactive; NALP1 inh: inactive; NALP3 yeast inh: inactive; VIM-2 inh: 7.7; IMP-1 inh: 9.1; Mot1-301 SUMO: inactive; VIM-2 inh confirm: inactive; TEM-1 counter: inactive; IMP-1 confirm: inactive

How did COc1ccc(NC(=O)CN(c2ccc(OC)c(Cl)c2)S(=O)(=O)c2ccccc2)c(OC)c1 do in these assays?
PolyA inh: inactive; NALP1 inh: inactive; NALP3 yeast inh: inactive; VIM-2 inh: inactive; IMP-1 inh: inactive; Mot1-301 SUMO: inactive

What do the screens show for `Cc1cccc([C@@H]2[C@@H]3C(=O)N(Cc4ccccc4)C(=O)[C@@H]3[C@]3(C)C(=O)N(c4ccc(C(F)(F)F)cc4)C(=O)N23)c1`?
PolyA inh: inactive; NALP1 inh: inactive; NALP3 yeast inh: inactive; VIM-2 inh: inactive; IMP-1 inh: inactive; Mot1-301 SUMO: inactive
